Measured values reported in ChEMBL document CHEMBL4732030, “Aloe-emodin derived azoles as a new structural type of potential antibacterial agents: design, synthesis, and evaluation of the action on membrane, DNA, and MRSA DNA isomerase” (RSC Med Chem, 2021).
Converted amounts (≈) assume the structure as drawn. The source made the active and inactive calls. The rule behind the calls is not given here.

test system: Calf thymus DNA; test: Binding affinity to calf thymus DNA assessed as DNA intercalation by measuring hypochromic shift by UV-visible absorption spectrophotometric method; type: nucleic-acid assay; conditions: Bos taurus
How it was run: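 DNA held fixed while compound concentration was raised stepwise, in Tris-HCl buffer pH 7.4. UV-vis spectra recorded at room temperature in 1.0 cm quartz cells, monitoring the 260 nm DNA band. Binding constant came from a linear fit of A0/(A−A0) against 1/[compound]. DNA stock concentration was set by A260 (ε260 = 6600 L·mol−1·cm−1, per phosphate), with A260/A280 >1.8.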

| Compound | Activity |
| --- | --- |
| O=C1c2cccc(O)c2C(=O)c2c(O)cc(Cn3cnnn3)cc21 | Active |

test system: Staphylococcus aureus; test: Potency index, ratio of norfloxacin MIC to compound MIC for antibacterial activity against methicillin resistant staphylococcus aureus incubated for 24 hrs by microbroth dilution method; type: functional; conditions: not given

| Compound | Ratio |
| --- | --- |
| O=C1c2cccc(O)c2C(=O)c2c(O)cc(Cn3cnnn3)cc21 | 4 |

test system: Pseudomonas aeruginosa; test: Antibacterial activity against Pseudomonas aeruginosa ATCC 27853 assessed as inhibition of bacterial growth after 24 hrs by microbroth dilution method; type: functional; conditions: not given
How it was run: (§1)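 Bacterial inoculum set to 1×10^5 CFU with sterile saline. Test agents and reference drugs, from DMSO stocks, diluted in Mueller-Hinton broth to 512, 256, 128, 64, 32, 16, 8, 4, 2, 1 and 0.5 µg/mL. Inoculated dilutions incubated 37 °C for 24 h.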

| Compound | MIC [µg/mL] |
| --- | --- |
| O=C1c2cccc(O)c2C(=O)c2c(O)cc(Cn3cnnn3)cc21 | 16 (≈ 49.6 µM) |
| Cc1nnnn1Cc1cc(O)c2c(c1)C(=O)c1cccc(O)c1C2=O | 32 (≈ 95.2 µM) |
| O=C1c2cccc(O)c2C(=O)c2c(O)cc(Cn3cncn3)cc21 | 32 (≈ 99.6 µM) |
| O=C1c2cccc(O)c2C(=O)c2c(O)cc(CSc3nnc[nH]3)cc21 | 64 (≈ 181 µM) |

test system: Staphylococcus aureus; test: Induction of ROS generation in methicillin-resistant Staphylococcus aureus after 6 hrs by DCFH-DA dye based fluorometric analysis; type: functional, organism-based; conditions: not given
How it was run: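 MRSA cells at 10^6 CFU/mL were exposed to increasing concentrations of compound for 6 h at 37 °C, then washed with PBS. They were loaded with 10 μM DCFH-DA for 30 min in the dark at 37 °C. DCF fluorescence was read at ex 485/em 528 nm and expressed as fold increase over untreated control cells.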

| Compound | Activity |
| --- | --- |
| O=C1c2cccc(O)c2C(=O)c2c(O)cc(Cn3cnnn3)cc21 | inactive |

test system: Cell membrane; test: Disruption of membrane integrity in methicillin-reisitant Staphylococcus aureus assessed as increase in fluorescence intensity at 12 times MIC measured within 50 mins by PI-staining based fluorescence analysis; conditions: not given
How it was run: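 Overnight MRSA culture pelleted, washed and resuspended in 5 mM glucose/5 mM HEPES pH 7.4 (1:1). Compound at 12× MIC added to 2 mL suspension containing 10 µM propidium iodide. Fluorescence followed at ex 535/em 617 nm. Water-treated suspension served as control.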

| Compound | Activity |
| --- | --- |
| O=C1c2cccc(O)c2C(=O)c2c(O)cc(Cn3cnnn3)cc21 | Active |

test system: Staphylococcus aureus; test: Antibacterial activity against Staphylococcus aureus ATCC 25923 assessed as inhibition of bacterial growth after 24 hrs by microbroth dilution method; type: functional; conditions: not given; how it was run: as §1

| Compound | MIC [µg/mL] |
| --- | --- |
| O=C1c2cccc(O)c2C(=O)c2c(O)cc(Cn3cnnn3)cc21 | 64 (≈ 199 µM) |
| Cc1nnnn1Cc1cc(O)c2c(c1)C(=O)c1cccc(O)c1C2=O | 64 (≈ 190 µM) |
| O=C1c2cccc(O)c2C(=O)c2c(O)cc(Cn3cncn3)cc21 | 16 (≈ 49.8 µM) |
| O=C1c2cccc(O)c2C(=O)c2c(O)cc(CSc3nnc[nH]3)cc21 | 16 (≈ 45.3 µM) |

test system: not listed separately; test: Cytotoxicity against human LO2 cells assessed as cell viability at 12.5 uM after 72 hrs by CCK8 assay; type: cell-based, L02; conditions: read-out: Activity
How it was run: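 Normal human liver LO2 cells seeded at 3000/well and cultured 24 h. Compound added at 100 to 6.25 µM in PBS containing 1% DMSO, then incubated 72 h. CCK8 added for 2 h at 37 °C and absorbance read at 450 nm.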

| Compound | viability at 72 h, 12.5 µM [%] |
| --- | --- |
| O=C1c2cccc(O)c2C(=O)c2c(O)cc(Cn3cnnn3)cc21 | > 60 |

test system: Escherichia coli; test: Antibacterial activity against Escherichia coli assessed as inhibition of bacterial growth after 24 hrs by microbroth dilution method; type: functional; conditions: not given; how it was run: as §1

| Compound | MIC [µg/mL] |
| --- | --- |
| O=C1c2cccc(O)c2C(=O)c2c(O)cc(Cn3cnnn3)cc21 | 128 (≈ 397 µM) |
| Cc1nnnn1Cc1cc(O)c2c(c1)C(=O)c1cccc(O)c1C2=O | 64 (≈ 190 µM) |
| O=C1c2cccc(O)c2C(=O)c2c(O)cc(Cn3cncn3)cc21 | 64 (≈ 199 µM) |
| O=C1c2cccc(O)c2C(=O)c2c(O)cc(CSc3nnc[nH]3)cc21 | 128 (≈ 362 µM) |

test system: Calf thymus DNA; test: Binding affinity to calf thymus DNA assessed as DNA intercalation by neutral red dye based UV-visible spectroscopic method; type: nucleic-acid assay; conditions: Bos taurus
How it was run: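 Neutral red stock prepared in doubly distilled water and kept cool and dark. DNA stock concentration was set by A260 (ε260 = 6600 L·mol−1·cm−1, per phosphate), with A260/A280 >1.8. All solutions were in Tris-HCl pH 7.4. UV spectra were taken at room temperature in 1.0 cm quartz cells.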

| Compound | Activity |
| --- | --- |
| O=C1c2cccc(O)c2C(=O)c2c(O)cc(Cn3cnnn3)cc21 | Active |

test system: Cell membrane; test: Disruption of membrane integrity in methicillin-reisitant Staphylococcus aureus assessed as increase in red fluorescence at 12 times MIC by PI-staining based fluorescence microscopy analysis; conditions: not given
How it was run: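 Overnight MRSA cultures treated at 12× MIC, with 0.1% Triton X-100 as positive control and untreated cells as negative control. Cells washed once in 1× PBS and stained with 4.5 mM propidium iodide for 15 min at 37 °C. Imaged by fluorescence microscopy, 10× objective, green-light excitation.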

| Compound | Activity |
| --- | --- |
| O=C1c2cccc(O)c2C(=O)c2c(O)cc(Cn3cnnn3)cc21 | Active |

test system: Klebsiella pneumoniae; test: Antibacterial activity against Klebsiella pneumoniae assessed as inhibition of bacterial growth after 24 hrs by microbroth dilution method; type: functional; conditions: not given; how it was run: as §1

| Compound | MIC [µg/mL] |
| --- | --- |
| O=C1c2cccc(O)c2C(=O)c2c(O)cc(Cn3cnnn3)cc21 | 32 (≈ 99.3 µM) |
| Cc1nnnn1Cc1cc(O)c2c(c1)C(=O)c1cccc(O)c1C2=O | 64 (≈ 190 µM) |
| O=C1c2cccc(O)c2C(=O)c2c(O)cc(Cn3cncn3)cc21 | 64 (≈ 199 µM) |
| O=C1c2cccc(O)c2C(=O)c2c(O)cc(CSc3nnc[nH]3)cc21 | 64 (≈ 181 µM) |

test system: Staphylococcus aureus; test: Antibacterial activity against methicillin resistant Staphylococcus aureus assessed as inhibition of bacterial growth after 24 hrs by microbroth dilution method; type: functional; conditions: not given
How it was run: (§2)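 Inoculum adjusted in sterile saline to 1×10^5 CFU. Compounds dissolved in DMSO as stock, then diluted in Mueller-Hinton broth as a two-fold series from 512 to 0.5 µg/mL (11 levels). Inoculated dilutions incubated at 37 °C for 24 h, and the MIC recorded.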

| Compound | MIC [µg/mL] |
| --- | --- |
| O=C1c2cccc(O)c2C(=O)c2c(O)cc(Cn3cnnn3)cc21 | 2 (≈ 6.21 µM) |
| Cc1nnnn1Cc1cc(O)c2c(c1)C(=O)c1cccc(O)c1C2=O | 32 (≈ 95.2 µM) |
| O=C1c2cccc(O)c2C(=O)c2c(O)cc(Cn3cncn3)cc21 | 32 (≈ 99.6 µM) |
| O=C1c2cccc(O)c2C(=O)c2c(O)cc(CSc3nnc[nH]3)cc21 | 64 (≈ 181 µM) |

test system: Staphylococcus aureus; test: Antibacterial activity against Staphylococcus aureus assessed as inhibition of bacterial growth after 24 hrs by microbroth dilution method; type: functional; conditions: not given; how it was run: as §1

| Compound | MIC [µg/mL] |
| --- | --- |
| O=C1c2cccc(O)c2C(=O)c2c(O)cc(Cn3cnnn3)cc21 | 16 (≈ 49.6 µM) |
| Cc1nnnn1Cc1cc(O)c2c(c1)C(=O)c1cccc(O)c1C2=O | 16 (≈ 47.6 µM) |
| O=C1c2cccc(O)c2C(=O)c2c(O)cc(Cn3cncn3)cc21 | 8 (≈ 24.9 µM) |
| O=C1c2cccc(O)c2C(=O)c2c(O)cc(CSc3nnc[nH]3)cc21 | 16 (≈ 45.3 µM) |

test system: Staphylococcus aureus; test: Antibacterial activity against Staphylococcus aureus ATCC 29213 assessed as inhibition of bacterial growth after 24 hrs by microbroth dilution method; type: functional; conditions: not given; how it was run: as §2

| Compound | MIC [µg/mL] |
| --- | --- |
| O=C1c2cccc(O)c2C(=O)c2c(O)cc(Cn3cnnn3)cc21 | 1 (≈ 3.1 µM) |
| Cc1nnnn1Cc1cc(O)c2c(c1)C(=O)c1cccc(O)c1C2=O | 64 (≈ 190 µM) |
| O=C1c2cccc(O)c2C(=O)c2c(O)cc(Cn3cncn3)cc21 | 32 (≈ 99.6 µM) |
| O=C1c2cccc(O)c2C(=O)c2c(O)cc(CSc3nnc[nH]3)cc21 | 16 (≈ 45.3 µM) |

test system: Escherichia coli; test: Antibacterial activity against Escherichia coli ATCC 25922 assessed as inhibition of bacterial growth after 24 hrs by microbroth dilution method; type: functional; conditions: not given; how it was run: as §1

| Compound | MIC [µg/mL] |
| --- | --- |
| O=C1c2cccc(O)c2C(=O)c2c(O)cc(Cn3cnnn3)cc21 | 64 (≈ 199 µM) |
| Cc1nnnn1Cc1cc(O)c2c(c1)C(=O)c1cccc(O)c1C2=O | 64 (≈ 190 µM) |
| O=C1c2cccc(O)c2C(=O)c2c(O)cc(Cn3cncn3)cc21 | 64 (≈ 199 µM) |
| O=C1c2cccc(O)c2C(=O)c2c(O)cc(CSc3nnc[nH]3)cc21 | 64 (≈ 181 µM) |

test system: not listed separately; test: Cytotoxicity against human HepG2 cells assessed as cell viability at 12 uM after 72 hrs by CCK8 assay; type: cell-based; conditions: read-out: Activity

| Compound | viability at 72 h, 12 µM [%] |
| --- | --- |
| O=C1c2cccc(O)c2C(=O)c2c(O)cc(Cn3cnnn3)cc21 | > 50 |

test system: Acinetobacter baumannii; test: Antibacterial activity against Acinetobacter baumannii assessed as inhibition of bacterial growth after 24 hrs by microbroth dilution method; type: functional; conditions: not given; how it was run: as §1

| Compound | MIC [µg/mL] |
| --- | --- |
| O=C1c2cccc(O)c2C(=O)c2c(O)cc(Cn3cnnn3)cc21 | 16 (≈ 49.6 µM) |
| Cc1nnnn1Cc1cc(O)c2c(c1)C(=O)c1cccc(O)c1C2=O | 32 (≈ 95.2 µM) |
| O=C1c2cccc(O)c2C(=O)c2c(O)cc(Cn3cncn3)cc21 | 32 (≈ 99.6 µM) |
| O=C1c2cccc(O)c2C(=O)c2c(O)cc(CSc3nnc[nH]3)cc21 | 64 (≈ 181 µM) |

test system: Enterococcus faecalis; test: Antibacterial activity against Enterococcus faecalis assessed as inhibition of bacterial growth after 24 hrs by microbroth dilution method; type: functional; conditions: not given; how it was run: as §1

| Compound | MIC [µg/mL] |
| --- | --- |
| O=C1c2cccc(O)c2C(=O)c2c(O)cc(Cn3cnnn3)cc21 | 4 (≈ 12.4 µM) |
| Cc1nnnn1Cc1cc(O)c2c(c1)C(=O)c1cccc(O)c1C2=O | 16 (≈ 47.6 µM) |
| O=C1c2cccc(O)c2C(=O)c2c(O)cc(Cn3cncn3)cc21 | 128 (≈ 398 µM) |
| O=C1c2cccc(O)c2C(=O)c2c(O)cc(CSc3nnc[nH]3)cc21 | 128 (≈ 362 µM) |

test system: Pseudomonas aeruginosa; test: Antibacterial activity against Pseudomonas aeruginosa assessed as inhibition of bacterial growth after 24 hrs by microbroth dilution method; type: functional; conditions: not given; how it was run: as §1

| Compound | MIC [µg/mL] |
| --- | --- |
| O=C1c2cccc(O)c2C(=O)c2c(O)cc(Cn3cnnn3)cc21 | 64 (≈ 199 µM) |
| Cc1nnnn1Cc1cc(O)c2c(c1)C(=O)c1cccc(O)c1C2=O | 128 (≈ 381 µM) |
| O=C1c2cccc(O)c2C(=O)c2c(O)cc(Cn3cncn3)cc21 | 32 (≈ 99.6 µM) |
| O=C1c2cccc(O)c2C(=O)c2c(O)cc(CSc3nnc[nH]3)cc21 | 32 (≈ 90.6 µM) |
